Values after ≈ are worked out from the molar mass of the structure shown.
How the values were obtained:
U-251 [1] = assay: Antiproliferative activity against human U251 cells assessed as tumor growth inhibition after 48 hrs by sulforhodamine B assay; type: functional; conditions: U-251, 48 h
Method in brief: (§1)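 Tumor cells grown in RPMI 1640 with 5% fetal bovine serum, with penicillin/streptomycin in experimental cultures. Exposed in 96-well plates to samples in DMSO/RPMI at 0.25, 2.5, 25 and 250 µg/mL, 37 °C, 5% CO2, 48 h. Fixed with 50% trichloroacetic acid before (T0) and after treatment, protein stained with sulforhodamine B and read at 540 nm. GI50, TGI and LC50 in µg/mL from dose-response curves by non-linear regression.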

[2] = Antiproliferative activity against human OVCAR3 cells assessed as tumor growth inhibition after 48 hrs by sulforhodamine B assay; type: functional; conditions: OVCAR-3, 48 h; method in brief: as §1
[3] = Antiproliferative activity against human PC3 cells assessed as tumor growth inhibition after 48 hrs by sulforhodamine B assay; type: functional; conditions: PC-3, 48 h; method in brief: as §1
[4] = Antiproliferative activity against human OVCAR3 cells after 48 hrs by sulforhodamine B assay; type: functional; conditions: OVCAR-3, 48 h; method in brief: as §1
NCI/ADR-RES [5] = assay: Antiproliferative activity against human NCI/ADR-RES cells assessed as tumor growth inhibition after 48 hrs by sulforhodamine B assay; type: functional; method in brief: as §1
NCI-H460 [6] = assay: Antiproliferative activity against human NCI-H460 cells after 48 hrs by sulforhodamine B assay; type: functional; conditions: NCI-H460, 48 h; method in brief: as §1
[7] = Antiproliferative activity against human PC3 cells after 48 hrs by sulforhodamine B assay; type: functional; conditions: PC-3, 48 h; method in brief: as §1
U-251 [8] = assay: Antiproliferative activity against human U251 cells after 48 hrs by sulforhodamine B assay; type: functional; conditions: U-251, 48 h; method in brief: as §1
NCI/ADR-RES [9] = assay: Antiproliferative activity against human NCI/ADR-RES cells after 48 hrs by sulforhodamine B assay; type: functional; method in brief: as §1
MCF7 [10] = assay: Antiproliferative activity against human MCF7 cells after 48 hrs by sulforhodamine B assay; type: functional; conditions: MCF7, 48 h; method in brief: as §1
MCF7 [11] = assay: Antiproliferative activity against human MCF7 cells assessed as tumor growth inhibition after 48 hrs by sulforhodamine B assay; type: functional; conditions: MCF7, 48 h; method in brief: as §1
NCI-H460 [12] = assay: Antiproliferative activity against human NCI-H460 cells assessed as tumor growth inhibition after 48 hrs by sulforhodamine B assay; type: functional; conditions: NCI-H460, 48 h; method in brief: as §1
Vero [13] = assay: Cytotoxicity against african green monkey Vero cells after 48 hrs by sulforhodamine B assay; type: cell-based; conditions: chlorocebus sabaeus
786-0 [14] = assay: Antiproliferative activity against human 786-0 cells after 48 hrs by sulforhodamine B assay; type: functional; conditions: 786-0, 48 h; method in brief: as §1
786-0 [15] = assay: Antiproliferative activity against human 786-0 cells assessed as tumor growth inhibition after 48 hrs by sulforhodamine B assay; type: functional; conditions: 786-0, 48 h; method in brief: as §1
Vero [16] = assay: Cytotoxicity against african green monkey Vero cells assessed as tumor growth inhibition after 48 hrs by sulforhodamine B assay; type: cell-based; conditions: chlorocebus sabaeus
Method in brief: (§2)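 Non-tumor lines (human HaCaT keratinocytes; Vero) in RPMI 1640 with 5% FBS, with penicillin/streptomycin added to experimental cultures. 48 h exposure at 0.25–250 µg/mL (DMSO/RPMI), 37 °C, 5% CO2. TCA fixation at time zero and at end, sulforhodamine B protein stain, absorbance 540 nm. TGI (total growth inhibition) from non-linear regression of the dose-response curve.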

U-251 [17] = assay: Cytotoxicity against human U251 cells; type: cell-based
HaCaT [18] = assay: Cytotoxicity against human HaCaT cells assessed as tumor growth inhibition after 48 hrs by sulforhodamine B assay; type: cell-based; method in brief: as §2
HaCaT [19] = assay: Cytotoxicity against human HaCaT cells after 48 hrs by sulforhodamine B assay; type: cell-based

Row | SMILES | TGI (U-251 [1]) | TGI [2] | TGI [3] | GI50 [4] | TGI (NCI/ADR-RES [5]) | GI50 (NCI-H460 [6]) | GI50 [7] | GI50 (U-251 [8]) | GI50 (NCI/ADR-RES [9]) | GI50 (MCF7 [10]) | TGI (MCF7 [11]) | TGI (NCI-H460 [12]) | LC50 (Vero [13]) | GI50 (786-0 [14]) | TGI (786-0 [15]) | TGI (Vero [16]) | LC50 (U-251 [17]) | TGI (HaCaT [18]) | LC50 (HaCaT [19])
1 | CCCCCCCC/C=C\CCCCCCCC(=O)N[C@H](C)c1ccccc1 | 28.3 µg/mL (≈ 73.4 µM) | > 250 µg/mL | 162 µg/mL (≈ 419 µM) | 56.9 µg/mL (≈ 148 µM) | 35.3 µg/mL (≈ 91.5 µM) | 36.6 µg/mL (≈ 94.9 µM) | 46.9 µg/mL (≈ 122 µM) | 6.1 µg/mL (≈ 15.8 µM) | 3 µg/mL (≈ 7.78 µM) | 6.1 µg/mL (≈ 15.8 µM) | 40.8 µg/mL (≈ 106 µM) | 106 µg/mL (≈ 274 µM) | 10.3 µg/mL (≈ 26.7 µM) | 26.8 µg/mL (≈ 69.5 µM) | 84.8 µg/mL (≈ 220 µM) | 43 µg/mL (≈ 112 µM) | – | – | –
2 | CCCCCCCC/C=C\CCCCCCCC(=O)N1CCCC1 | 5.8 µg/mL (≈ 17.3 µM) | 14 µg/mL (≈ 41.7 µM) | 21.9 µg/mL (≈ 65.3 µM) | 11.5 µg/mL (≈ 34.3 µM) | 5.6 µg/mL (≈ 16.7 µM) | 45.6 µg/mL (≈ 136 µM) | 13 µg/mL (≈ 38.7 µM) | 3.8 µg/mL (≈ 11.3 µM) | 0.2 µg/mL (≈ 0.596 µM) | 5.2 µg/mL (≈ 15.5 µM) | > 250 µg/mL | 153 µg/mL (≈ 456 µM) | 3.9 µg/mL (≈ 11.6 µM) | 5.2 µg/mL (≈ 15.5 µM) | 23.3 µg/mL (≈ 69.4 µM) | 10.6 µg/mL (≈ 31.6 µM) | 14.2 µg/mL (≈ 42.3 µM) | – | –
3 | CCCCC/C=C\C/C=C\CCCCCCCC(=O)N1CCCCC1 | 22.1 µg/mL (≈ 63.6 µM) | 58.4 µg/mL (≈ 168 µM) | 48.9 µg/mL (≈ 141 µM) | 48.9 µg/mL (≈ 141 µM) | 63.2 µg/mL (≈ 182 µM) | 29.1 µg/mL (≈ 83.7 µM) | 53.6 µg/mL (≈ 154 µM) | 44.2 µg/mL (≈ 127 µM) | 63.2 µg/mL (≈ 182 µM) | 22.1 µg/mL (≈ 63.6 µM) | 44.2 µg/mL (≈ 127 µM) | 53.6 µg/mL (≈ 154 µM) | – | 58.4 µg/mL (≈ 168 µM) | 29.1 µg/mL (≈ 83.7 µM) | – | – | 30.5 µg/mL (≈ 87.7 µM) | 4.2 µg/mL (≈ 12.1 µM)
4 | CCCCCCCC/C=C\CCCCCCCC(=O)N[C@@H](C)c1ccccc1 | 17.8 µg/mL (≈ 46.2 µM) | 45.5 µg/mL (≈ 118 µM) | 47.1 µg/mL (≈ 122 µM) | 10.5 µg/mL (≈ 27.2 µM) | 7.1 µg/mL (≈ 18.4 µM) | 15.2 µg/mL (≈ 39.4 µM) | 13.7 µg/mL (≈ 35.5 µM) | 5.1 µg/mL (≈ 13.2 µM) | 0.3 µg/mL (≈ 0.778 µM) | 7.17 µg/mL (≈ 18.6 µM) | 43 µg/mL (≈ 112 µM) | 49.3 µg/mL (≈ 128 µM) | – | 10.3 µg/mL (≈ 26.7 µM) | 45.8 µg/mL (≈ 119 µM) | – | – | 36.8 µg/mL (≈ 95.4 µM) | 6.4 µg/mL (≈ 16.6 µM)
5 | CCCCCC[C@@H](O)C/C=C\CCCCCCCC(=O)NCCO | 6.5 µg/mL (≈ 19 µM) | 8.8 µg/mL (≈ 25.8 µM) | 23.5 µg/mL (≈ 68.8 µM) | 4.1 µg/mL (≈ 12 µM) | 5.4 µg/mL (≈ 15.8 µM) | 4.1 µg/mL (≈ 12 µM) | 6.3 µg/mL (≈ 18.4 µM) | 3.6 µg/mL (≈ 10.5 µM) | 2.8 µg/mL (≈ 8.2 µM) | 6.5 µg/mL (≈ 19 µM) | 3.7 µg/mL (≈ 10.8 µM) | 9.8 µg/mL (≈ 28.7 µM) | 3.4 µg/mL (≈ 9.96 µM) | 6.6 µg/mL (≈ 19.3 µM) | 20.4 µg/mL (≈ 59.7 µM) | 7.6 µg/mL (≈ 22.3 µM) | – | – | –
6 | CCCCCCCCCCCCCCCCCC(=O)N1CCCC1 | 32.5 µg/mL (≈ 96.3 µM) | 68.5 µg/mL (≈ 203 µM) | 36 µg/mL (≈ 107 µM) | 7.3 µg/mL (≈ 21.6 µM) | 43.5 µg/mL (≈ 129 µM) | 10.8 µg/mL (≈ 32 µM) | 9.4 µg/mL (≈ 27.8 µM) | 8 µg/mL (≈ 23.7 µM) | 7.1 µg/mL (≈ 21 µM) | 7.4 µg/mL (≈ 21.9 µM) | 39.9 µg/mL (≈ 118 µM) | 56.8 µg/mL (≈ 168 µM) | – | 14 µg/mL (≈ 41.5 µM) | 48.4 µg/mL (≈ 143 µM) | – | – | 27.4 µg/mL (≈ 81.2 µM) | 6.3 µg/mL (≈ 18.7 µM)
7 | CCCCCC[C@@H](O)C/C=C\CCCCCCCC(=O)N1CCCCC1 | 6.3 µg/mL (≈ 17.2 µM) | 24.2 µg/mL (≈ 66.2 µM) | 16.6 µg/mL (≈ 45.4 µM) | 16.6 µg/mL (≈ 45.4 µM) | 22.7 µg/mL (≈ 62.1 µM) | 10.7 µg/mL (≈ 29.3 µM) | 23.3 µg/mL (≈ 63.7 µM) | 14.8 µg/mL (≈ 40.5 µM) | 22.7 µg/mL (≈ 62.1 µM) | 6.3 µg/mL (≈ 17.2 µM) | 14.8 µg/mL (≈ 40.5 µM) | 23.3 µg/mL (≈ 63.7 µM) | – | 24.2 µg/mL (≈ 66.2 µM) | 10.7 µg/mL (≈ 29.3 µM) | – | – | 12.8 µg/mL (≈ 35 µM) | 2.6 µg/mL (≈ 7.11 µM)
8 | COc1cccc2c1C(=O)c1c(O)c3c(c(O)c1C2=O)C[C@@](O)(C(=O)CO)C[C@@H]3O[C@H]1C[C@H](N)[C@H](O)[C@H](C)O1 [DOXORUBICIN] | 0.92 µg/mL (≈ 1.69 µM) | 7.6 µg/mL (≈ 14 µM) | 11.7 µg/mL (≈ 21.5 µM) | – | 1.6 µg/mL (≈ 2.94 µM) | – | – | – | – | – | 3.3 µg/mL (≈ 6.07 µM) | 4.9 µg/mL (≈ 9.02 µM) | – | – | > 25 µg/mL | 4.1 µg/mL (≈ 7.54 µM) | – | 2.3 µg/mL (≈ 4.23 µM) | –
9 | CCCCCCCC/C=C\CCCCCCCC(=O)NCCO [OLEOYLETHANOLAMIDE] | 51.3 µg/mL (≈ 158 µM) | 71.7 µg/mL (≈ 220 µM) | 44.2 µg/mL (≈ 136 µM) | 35.4 µg/mL (≈ 109 µM) | 39.5 µg/mL (≈ 121 µM) | 36.5 µg/mL (≈ 112 µM) | 16.9 µg/mL (≈ 51.9 µM) | 27.3 µg/mL (≈ 83.9 µM) | 9.1 µg/mL (≈ 28 µM) | 25.9 µg/mL (≈ 79.6 µM) | 66.7 µg/mL (≈ 205 µM) | 81 µg/mL (≈ 249 µM) | – | 35.4 µg/mL (≈ 109 µM) | 64.6 µg/mL (≈ 198 µM) | – | – | 53.5 µg/mL (≈ 164 µM) | 14.4 µg/mL (≈ 44.2 µM)
